Reference: the array DNA melting data of Ke et al. (doi:10.1101/2024.01.08.574731)

Assays:
[1] = folding enthalpy; higher = less favourable; fluorescence melt of hairpins on a sequencing array, two-state fit; conditions: sodium 0.088 M
How it was run: (§1)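 Two-state fits, bootstrapped, provided melting temperature and folding enthalpy from Cy3 fluorescence normalised to pre-quench Cy3 and to control constructs. Library hairpins with annealed Cy3 and quencher oligos were imaged on a sequenced MiSeq flow cell in 50 mM Na-HEPES pH 8.0, 25 mM NaCl, at 2.5 °C intervals up to 60 °C. Four replicates were combined with inverse-variance weighting. A 9.35 °C upward shift was applied to fitted temperatures to match UV melts.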

[2] = melting temperature; fluorescence melt of hairpins on a sequencing array, two-state fit, raised by 9.35 °C to match UV melts; conditions: sodium 0.088 M
How it was run: as §1

| Sequence | folding enthalpy [1] | Tm [2] |
| --- | --- | --- |
| AAAGTGAAAACTTT (((((....))))) | -11.1 kcal/mol | 33 °C |
| AAATCGAAAGATTT (((((....))))) | -13.6 kcal/mol | 46.6 °C |
| AACCTGAAAAGGTT (((((....))))) | -20 kcal/mol | 45.5 °C |
| AACGTGAAAACGTT (((((....))))) | -19.2 kcal/mol | 48 °C |
| AACTTGAAAAAGTT (((((....))))) | -14.2 kcal/mol | 30.4 °C |
| AAGACGAAAGTCTT (((((....))))) | -20.1 kcal/mol | 52.7 °C |
| AAGCGGAAACGCTT (((((....))))) | -17.5 kcal/mol | 57.3 °C |
| AAGGGGAAACCCTT (((((....))))) | -13.8 kcal/mol | 46 °C |
| AAGGTGAAAACCTT (((((....))))) | -17.5 kcal/mol | 43.2 °C |
| AAGTCGAAAGACTT (((((....))))) | -18.3 kcal/mol | 52.6 °C |
| AATACGAAAGTATT (((((....))))) | -15.3 kcal/mol | 44.8 °C |
| AATGTGAAAACATT (((((....))))) | -15 kcal/mol | 37.8 °C |
| ACAACGAAAGTTGT (((((....))))) | -21.6 kcal/mol | 53.6 °C |
| ACAAGGAAACTTGT (((((....))))) | -12.6 kcal/mol | 40.3 °C |
| ACACGGAAACGTGT (((((....))))) | -24 kcal/mol | 55.1 °C |
| ACATAGAAATATGT (((((....))))) | -7.88 kcal/mol | 24.6 °C |
| ACCCAGAAATGGGT (((((....))))) | -18.3 kcal/mol | 47.9 °C |
| ACGATGAAAATCGT (((((....))))) | -19 kcal/mol | 51 °C |
| ACTTCGAAAGAAGT (((((....))))) | -20.8 kcal/mol | 50.8 °C |
| AGATCGAAAGATCT (((((....))))) | -23.2 kcal/mol | 50.9 °C |
| AGCTTGAAAAAGCT (((((....))))) | -17.4 kcal/mol | 47.9 °C |
| AGGTAGAAATACCT (((((....))))) | -14.5 kcal/mol | 33.5 °C |
| AGTACGAAAGTACT (((((....))))) | -21.4 kcal/mol | 54.1 °C |
| AGTCGGAAACGACT (((((....))))) | -20.1 kcal/mol | 54.3 °C |

| Sequence | folding enthalpy [1] | Tm [2] |
| --- | --- | --- |
| AGTTCGAAAGAACT (((((....))))) | -20.8 kcal/mol | 55.4 °C |
| ATACAGAAATGTAT (((((....))))) | -10.4 kcal/mol | 25.3 °C |
| ATCAGTGAAAAATCACTGAA .................... | -20.6 kcal/mol | 31.9 °C |
| ATCAGTGAGAAATCACTGAA .................... | -14.1 kcal/mol | 46.2 °C |
| ATCCAGAAATGGAT (((((....))))) | -14.3 kcal/mol | 41.2 °C |
| ATCCGGAAACGGAT (((((....))))) | -20.7 kcal/mol | 52.8 °C |
| ATTCCGAAAGGAAT (((((....))))) | -20.8 kcal/mol | 52.4 °C |
| CAAACAGAAATGGTTG (((.((....)).))) | -13 kcal/mol | 29.4 °C |
| CATCAGAAATGATG (((((....))))) | -18.6 kcal/mol | 41.7 °C |
| CATCTGAAAAGATG (((((....))))) | -25.1 kcal/mol | 44.5 °C |
| CATTTGAAAAAATG (((((....))))) | -11.1 kcal/mol | 32.1 °C |
| CCCCAGAAATGGGG (((((....))))) | -16 kcal/mol | 52.2 °C |
| CCGAAGAAATTCGG (((((....))))) | -19.2 kcal/mol | 46.9 °C |
| CCGGAGAAATCCGG (((((....))))) | -21.4 kcal/mol | 56.5 °C |
| CCGTGGAAACACGG (((((....))))) | -29.2 kcal/mol | 59.1 °C |
| CGAAAGAAATTTCG (((((....))))) | -13.6 kcal/mol | 38.5 °C |
| CGAACACGGAAACGTTCG (((..(((....)))))) | -32.4 kcal/mol | 42.7 °C |
| CGAACCGGAAACGGCTCG (((.(((....))).))) | -35.5 kcal/mol | 49.9 °C |
| CGAACCGGAAACGGGTCG (((.(((....))).))) | -33.9 kcal/mol | 58.3 °C |
| CGAACGGAAACGTGCTCG ((((((....)))..))) | -15.1 kcal/mol | 28.5 °C |
| CGAACGGAAACGTGTCG ((((((....))).))) | -23.1 kcal/mol | 38.5 °C |
| CGAAGGAAACTTCG (((((....))))) | -21.5 kcal/mol | 48.6 °C |
| CGAAGGCGGAAACGCTCG (((..(((....)))))) | -20.8 kcal/mol | 37.5 °C |
| CGAATCGGAAACGAATCG (((.(((....))).))) | -37.4 kcal/mol | 44.7 °C |

| Sequence | folding enthalpy [1] | Tm [2] |
| --- | --- | --- |
| CGAATCGGAAACGATCG (((.(((....)))))) | -32.4 kcal/mol | 45.6 °C |
| CGACACGGAAACGTATCG (((.(((....))).))) | -28.1 kcal/mol | 42.3 °C |
| CGACACGGAAACGTTTCG (((.(((....))).))) | -33.7 kcal/mol | 44.8 °C |
| CGACCCGGAAACGGATCG (((.(((....))).))) | -33.4 kcal/mol | 48.8 °C |
| CGACCCGGAAACGGCTCG (((.(((....))).))) | -23.7 kcal/mol | 40.1 °C |
| CGACCGGAAACGGAATCG ((((((....)))..))) | -14.3 kcal/mol | 35.7 °C |
| CGACCGGAAACGGACTCG ((((((....)))..))) | -12.9 kcal/mol | 30.7 °C |
| CGACCGGAAACGGGATCG ((((((....)))..))) | -15.7 kcal/mol | 38.8 °C |
| CGACCGGAAACGGGTTCG ((((((....)))..))) | -21.4 kcal/mol | 38.9 °C |
| CGACCGGAAACGGTATCG ((((((....)))..))) | -13.6 kcal/mol | 33.6 °C |
| CGACTCCGGAAACGGTCG (((..(((....)))))) | -24.1 kcal/mol | 38.4 °C |
| CGAGAACGGAAACGTTCG (((..(((....)))))) | -25.3 kcal/mol | 52.9 °C |
| CGAGCACGGAAACGTTCG (((..(((....)))))) | -13.5 kcal/mol | 36.7 °C |
| CGAGCGGAAACGCTTCG ((((((....))).))) | -15 kcal/mol | 50.6 °C |
| CGAGGCGGAAACGCTTCG (((.(((....))).))) | -35.3 kcal/mol | 55.3 °C |
| CGATACCGGAAACGGTCG (((..(((....)))))) | -12.3 kcal/mol | 35.1 °C |
| CGATACGGAAACGTTCG (((.(((....)))))) | -28.6 kcal/mol | 42.3 °C |
| CGATCCGGAAACGGTCG (((.(((....)))))) | -29.1 kcal/mol | 50.5 °C |
| CGATCGGAAACGACGTCG ((((((....)))..))) | -18.6 kcal/mol | 40.8 °C |
| CGATCGGAAACGAGGTCG ((((((....)))..))) | -13.5 kcal/mol | 31 °C |
| CGATCGGAAACGAGTCG ((((((....))).))) | -24.7 kcal/mol | 39.9 °C |
| CGATCGGAAACGAGTTCG ((((((....)))..))) | -20.5 kcal/mol | 34.3 °C |
| CGATGCGGAAACGCCTCG (((.(((....))).))) | -40.4 kcal/mol | 48.1 °C |
| CGATGCGGAAACGCTTCG (((.(((....))).))) | -41.7 kcal/mol | 53 °C |
